In the library only some 2.9% were active in any assay of this set; here they are far more common.
rRNA inh HTS – reduced GFP signal of wild-type E. coli, primary screen, bacterial rRNA inhibitor project, GFP/RFP fluorescence, OD600, single point. GFP signal change (wild-type ribosome), % (test concentration not listed). E. coli WT GFP vs humanized-ribosome RFP mutants, 24 h; stronger effect = lower value; DMSO median 0, no signal -100. 1.6% of 350,000 active;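 active means significant combined selectivity score with lowered wild-type GFP, culture density cut under 30%, mutant RFP and density less affected; inactive means any of these conditions unmet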
FGF22 binding – binders of human FGF22 protein, primary screen, FGF22 synaptogenesis inhibitor project, biophysical, thermal shift, single point; AID 651658, 2012; recombinant FGF22 thermal shift, SYPRO orange fluorescence; percent of sucrose octasulfate shift, DMSO zero; activity (Tm shift, normalised), % at 9.99 µM; 1.5% of 340,000 active;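 active means mean Tm shift, scaled 0 neutral to 100 positive control, at about 1.3% or above, every replicate too, limit read from the data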
Target sequence (Q9HCT0 whole entry, looked up): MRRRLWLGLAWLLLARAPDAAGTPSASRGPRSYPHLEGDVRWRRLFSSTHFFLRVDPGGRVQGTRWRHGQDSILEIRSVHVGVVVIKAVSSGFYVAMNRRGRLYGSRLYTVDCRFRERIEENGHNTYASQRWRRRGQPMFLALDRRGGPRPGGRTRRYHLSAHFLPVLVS
Vif inh – HIV Vif self-association inhibitors, primary screen, imaging, HEK293T, single point. HEK293T cells, Vif self-association by quenched fluorescence, 24 h. inhibition, % at 7.49 µM. 0.35% of 340,000 active; in the data active means inhibition above about 50%, passing the limit was not always enough
Cneo AK release – Cryptococcus neoformans cell lysis inducers, primary screen, AK release luminescence, single concentration | C. neoformans lysis, adenylate kinase release luminescence, 4 h; normalised: neutral wells 0, clomiphene wells 100 | lysis activity, % at 15 µM | 0.2% of 360,000 active | AID 651654, 2012;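 active means mean lysis activity across replicates of at least 80%, whatever share of replicates individually reach that level; inactive means mean lysis activity below 80%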
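Test system: log-phase Cryptococcus neoformans yeast cells; Quantity: yeast cell density of 5 × 10^6 cells/mL; Buffer or medium: YPD; Doses: single compound concentration per well; Timing: 4 h at 37 °C static, read 1 h later; Measured by: AK luminescence; Read-out basis: lysis from increased AK signal; Control set: Clomiphene as positive control.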
PGC1a acetyl inh – inhibitors of PGC1a acetylation signal, primary screen, cell-based, U2OS, AlphaScreen, inhibitor mode; AlphaScreen anti-acetyl-lysine; with virally co-expressed GCN5 acetyltransferase; inhibition, % at 15.6 µM; 0.17% of 350,000 active;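 active means every replicate shows inhibition of at least 40%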;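 further: 0% = neutral control wells and 100% = positive control wells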
PglD inh – C. jejuni PglD acetyltransferase inhibitors, primary screen, biochemical, DTNB colorimetric, single point. inhibition, % at 12.5 µM. UDP-N-acetylbacillosamine N-acetyltransferase PglD (Campylobacter jejuni). 0.098% of 360,000 active. purified PglD enzyme, DTNB colorimetric CoA detection; in the data active means inhibition above about 16%, passing the limit was not always enough
Active calls of the source: *; . = no result given; ! = not confirmed by another sample.

SMILES	rRNA inh HTS	FGF22 binding	Vif inh	Cneo AK release	PGC1a acetyl inh	PglD inh
Cn1nnnc1SCc1ccc(C(=O)Nc2ccc(Br)cc2)cc1	.	.	80.9*	-0.4	.	9.0
FC(F)(F)c1cccc(NC(=S)Nc2cccc(NC(=S)Nc3cccc(C(F)(F)F)c3)n2)c1	-45.5*	-0.1	-1.9	-7.7	-1.7	-2.7
CC1S/C(=N/N=C2CCCCC2)NC1=O (configuration not stated)	.	-0.2	1.9	2.6	.	3.2
O=C(C[C@@H]1C=C[C@H](NC(=O)Nc2ccc(F)cc2)[C@@H](CO)O1)NCc1cccc(F)c1	0.7	0.0	.	0.8	-1.2	1.7
Cn1nnnc1SCC(=O)Nc1ncc(C(F)(F)F)cc1Cl	5.0	43.5*	-9.0	10.2	11.8	-2.3
Cc1c(C(=O)Nc2cc(F)cc(F)c2)cnn1-c1ccccc1	2.1	0.1	-1.8	-6.6	-3.2	5.7
CCOC(=O)/C(=C/c1ccc(OC(=O)c2ccncc2)cc1)C(C)=O	14.0	43.9*	-4.5	.	0.9	.
COc1ccc(S(=O)(=O)N(C)C[C@H]2OCCCC[C@@H](C)Oc3ccc(NS(C)(=O)=O)cc3C(=O)N([C@H](C)CO)C[C@H]2C)cc1	-5.7	-0.6	.	-2.6	-0.6	2.2
CCOC(=O)NC(=O)CSc1nnnn1-c1ccc(C)cc1	.	.	14.6	-9.0	93.5*	-1.4
CN(C)c1cccc2c1c(NC(=O)Nc1ccccc1)nn2C	-17.9*	-0.1	-1.8	.	2.9	.
N#C/C(=C\c1ccc(Cl)cc1)c1nc(-c2ccco2)cs1	22.9	0.2	2.3	.	.	.
O=C(NCC1CC1)[C@H]1[C@H](CO)[C@H]2Cn3c(ccc(-c4cccnc4)c3=O)[C@@H]1N2C(=O)C1CCCCC1	0.7	0.2	.	5.1	.	5.6
CCC(C)c1ccc(NC(=S)N2CCN(c3ccccn3)CC2)cc1 (configuration not stated)	-27.2	0.1	.	104.8*	.	4.6
O=C(C[C@@H]1C=C[C@@H](NC(=O)C2CC2)[C@@H](CO)O1)NCc1ccncc1	0.0	-0.1	.	-4.1	4.6	-1.5
Cc1ccccc1OCC(=O)NNC=O	8.0	43.0*	11.3	2.2	5.0	0.4
C[C@H](CO)N1C[C@H](C)[C@@H](CN(C)Cc2ccccc2F)Oc2ncc(Br)cc2C1=O	-1.3	0.0	-2.1	-0.8	63.8*!	0.8
COc1cccc(C#Cc2ccc([C@@H]3[C@H]4CN(C(=O)c5ccccc5)CC(=O)N4[C@H]3CO)cc2)c1	-0.1	-0.9	.	.	-15.3	.
O=C(O)c1ccc(N=Nc2c(O)[nH]c3ccccc23)cc1	-8.6	0.2	1.0	-0.5	48.9*	-4.0
CN(Cc1ccccc1)C1=CC(=[N+]2CCCC2)CC(C)(C)C1	-33.5*	-0.3	-4.8	-1.0	5.8	3.7
CO[C@@H]1CN(C)C(=O)c2ccc(NS(=O)(=O)c3ccc(Oc4ccccc4)cc3)cc2OC[C@@H](C)NC[C@@H]1C	-1.1	.	.	.	1.7	.
CCc1cccc(NC(=O)CCS(=O)(=O)c2cc3c(cc2C)NC(=O)CO3)c1	-11.5	0.1	134.1*	-1.9	.	-2.1
O=C(O)c1cc(NS(=O)(=O)c2ccc3ccccc3c2)ccc1O	-1.9	.	10.4	-1.1	3.6	-1.9
Cc1cccc(NC(=O)c2sc3nc(-c4ccc(F)cc4)cn3c2C)n1	.	.	-6.1	-0.8	.	-9.3
O=C(NCCc1ccccc1)[C@H]1[C@H](CO)[C@H]2Cn3c(cccc3=O)[C@@H]1N2C(=O)C1CCC1	4.3	0.2	.	105.4*	.	3.9
C[C@@H]1CN([C@@H](C)CO)C(=O)c2cc(NC(=O)CCN3CCOCC3)ccc2O[C@@H]1CN(C)Cc1ccc(C(=O)O)cc1	2.3	0.2	.	95.2*	4.6	-1.5
SMILES	rRNA inh HTS	FGF22 binding	Vif inh	Cneo AK release	PGC1a acetyl inh	PglD inh
COc1ccc(S(=O)(=O)Nc2ccc3c(c2)C(=O)N([C@@H](C)CO)C[C@@H](C)[C@H](CN(C)C(=O)Nc2ccccc2)O3)cc1	3.7	-0.2	.	-2.9	0.1	1.9
CC(C)CN1C(=O)c2ccc(C(=O)Nc3ccccn3)cc2C1=O	.	.	0.4	-0.9	-6.5	2.0
Oc1ccc(Br)cc1-c1cc(-c2ccccc2)n[nH]1	.	.	-2.9	0.1	-1.4	0.6
O=C(c1cccnc1)N1C[C@H]2[C@@H](c3ccccc31)[C@@H](CO)N2C(=O)Nc1ccc(F)cc1	3.0	0.2	.	117.6*	1.6	3.7
CC(=O)N(C)C[C@H]1Oc2ccc(N(S(C)(=O)=O)S(C)(=O)=O)cc2C(=O)N(C)C[C@@H]1C	4.0	.	.	.	.	.
C=CCOc1c(Br)cc(CNn2c(C)n[nH]c2=S)cc1OCC	-30.7*	-0.3	-2.4	-0.3	-1.6	1.7
Cc1cc(C)c(S(C)(=O)=O)c(N(C)N)n1	18.0	43.1*	5.3	.	-1.1	.
O=S(=O)(c1ccccc1)N1CC2(C1)[C@@H](c1ccccc1)[C@@H](CO)N2CC1CC1	-8.3	.	.	.	.	.
C[C@@H]1CN([C@@H](C)CO)C(=O)c2cccc(NC(=O)C3CCOCC3)c2O[C@@H]1CN(C)S(=O)(=O)c1ccccc1	1.3	-0.5	.	40.0	2.7	-0.7
CC(C)c1ccc(NC(=O)CSc2nc3ccsc3c(=O)n2Cc2ccc(C(=O)O)cc2)cc1	-34.8	0.0	-4.6	0.3	59.0*	-0.4
O=C(NCC1CCCO1)C(c1ccc(F)cc1)N(Cc1ccc2c(c1)OCO2)C(=O)c1ccc(CN2CCOCC2)o1 (configuration not stated)	5.1	43.0*	.	0.2	-3.6	2.7
COC(=O)CN1C(=S)N(c2ccc(Cl)cc2)C(=O)C1CC(=O)Nc1ccc(Cl)cc1 (configuration not stated)	.	.	-2.8	0.4	-4.6	0.2
COC(=O)c1ccccc1S(=O)(=O)NC(=O)c1ccccc1	.	.	0.1	2.9	-4.9	-3.3
Cc1ccccc1CN1C(=O)c2ccccc2Sc2ccc(C(=O)NCCN3CCOCC3)cc21	-1.8	0.1	8.0	-2.2	-9.3	4.7

Compound activity (PubChem)
